# Test results as given in ChEMBL document CHEMBL1833952, “Inhibition of COX-1 activity and COX-2 expression by 3-(4'-geranyloxy-3'-methoxyphenyl)-2-trans propenoic acid and its semi-synthetic derivatives” (Bioorg Med Chem Lett, 2011).
# Active and inactive are the calls of the source. No cut-off for these calls is given here.
# Tests used:
# [1] = target: T1, Prostaglandin G/H synthase 2 (Homo sapiens) (UniProt P35354); assay: Inhibition of COX2 promoter activity in human DLD1 cells at 100 uM; type: cell-based; details: DLD-1
# T1 sequence (whole entry): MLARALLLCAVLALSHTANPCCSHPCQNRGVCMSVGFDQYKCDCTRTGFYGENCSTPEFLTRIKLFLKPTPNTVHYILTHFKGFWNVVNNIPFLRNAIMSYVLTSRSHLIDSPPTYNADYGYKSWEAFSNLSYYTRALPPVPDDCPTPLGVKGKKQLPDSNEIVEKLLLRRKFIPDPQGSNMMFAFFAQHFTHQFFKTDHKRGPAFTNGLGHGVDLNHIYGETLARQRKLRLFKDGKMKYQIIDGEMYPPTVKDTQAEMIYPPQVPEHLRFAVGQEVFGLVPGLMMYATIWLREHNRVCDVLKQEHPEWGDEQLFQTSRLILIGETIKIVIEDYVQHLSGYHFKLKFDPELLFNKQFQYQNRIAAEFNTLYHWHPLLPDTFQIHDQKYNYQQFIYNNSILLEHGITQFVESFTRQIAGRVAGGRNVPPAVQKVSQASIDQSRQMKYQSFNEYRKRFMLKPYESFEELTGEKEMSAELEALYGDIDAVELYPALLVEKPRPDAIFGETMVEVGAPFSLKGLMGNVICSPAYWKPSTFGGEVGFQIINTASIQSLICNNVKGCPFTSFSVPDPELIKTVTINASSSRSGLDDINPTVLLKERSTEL
# [2] = tested on: Raji; assay: Inhibition of TPA-induced EBV-early antigen activation in human Raji cells; type: cell-based; details: human gammaherpesvirus 4, dose or concentration not given here
# [3] = tested on: HL-60; assay: Inhibition of superoxide radicals production in human HL60 cells; type: functional
# [4] = target: T2, Prostaglandin G/H synthase 1 (Ovis aries) (UniProt P05979); assay: (§1) Inhibition of ovine COX1 using TMPD as substrate preincubated for 15 mins
# T2 sequence (whole entry): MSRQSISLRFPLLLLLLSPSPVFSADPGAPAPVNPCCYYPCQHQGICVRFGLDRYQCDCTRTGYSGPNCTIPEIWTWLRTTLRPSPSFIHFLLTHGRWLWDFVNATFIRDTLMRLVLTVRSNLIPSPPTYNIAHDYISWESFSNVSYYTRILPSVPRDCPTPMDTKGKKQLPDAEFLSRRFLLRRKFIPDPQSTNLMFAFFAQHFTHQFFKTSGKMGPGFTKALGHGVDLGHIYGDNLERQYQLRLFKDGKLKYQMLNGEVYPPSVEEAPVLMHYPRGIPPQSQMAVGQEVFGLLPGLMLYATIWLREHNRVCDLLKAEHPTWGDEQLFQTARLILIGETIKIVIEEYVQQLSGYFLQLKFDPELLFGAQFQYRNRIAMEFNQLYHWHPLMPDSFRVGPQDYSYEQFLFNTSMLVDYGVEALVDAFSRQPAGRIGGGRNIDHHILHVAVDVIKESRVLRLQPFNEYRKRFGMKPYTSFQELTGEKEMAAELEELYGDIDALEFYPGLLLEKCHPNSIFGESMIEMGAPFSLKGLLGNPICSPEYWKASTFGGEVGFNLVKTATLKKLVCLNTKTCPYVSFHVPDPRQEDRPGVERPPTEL
# [5] = tested on: Monocyte; assay: Antiinflammatory activity in human monocytes assessed as inhibition of LPS-induced COX2 expression at 100 uM after 20 hrs using rabbit polyclonal antibody IgG by Western blot analysis; type: functional, cell-based
# Procedure, shortened: (§2)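 Isolated human monocytes (3 × 10⁶ cells/ml) treated 20 h with test agent or vehicle in the presence of LPS; unstimulated cells as control. Cells lysed; equal protein loads run on SDS-polyacrylamide gel and immunoblotted with rabbit polyclonal antibody to a human COX-2-specific sequence (band ~72 kDa); beta-actin as loading control. Three experiments; dose-response series used for IC50.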
# [6] = target: T3, Prostaglandin G/H synthase 2 (Ovis aries) (UniProt P79208); assay: Inhibition of ovine COX2 using TMPD as substrate at 300 uM preincubated for 15 mins
# T3 sequence (whole entry): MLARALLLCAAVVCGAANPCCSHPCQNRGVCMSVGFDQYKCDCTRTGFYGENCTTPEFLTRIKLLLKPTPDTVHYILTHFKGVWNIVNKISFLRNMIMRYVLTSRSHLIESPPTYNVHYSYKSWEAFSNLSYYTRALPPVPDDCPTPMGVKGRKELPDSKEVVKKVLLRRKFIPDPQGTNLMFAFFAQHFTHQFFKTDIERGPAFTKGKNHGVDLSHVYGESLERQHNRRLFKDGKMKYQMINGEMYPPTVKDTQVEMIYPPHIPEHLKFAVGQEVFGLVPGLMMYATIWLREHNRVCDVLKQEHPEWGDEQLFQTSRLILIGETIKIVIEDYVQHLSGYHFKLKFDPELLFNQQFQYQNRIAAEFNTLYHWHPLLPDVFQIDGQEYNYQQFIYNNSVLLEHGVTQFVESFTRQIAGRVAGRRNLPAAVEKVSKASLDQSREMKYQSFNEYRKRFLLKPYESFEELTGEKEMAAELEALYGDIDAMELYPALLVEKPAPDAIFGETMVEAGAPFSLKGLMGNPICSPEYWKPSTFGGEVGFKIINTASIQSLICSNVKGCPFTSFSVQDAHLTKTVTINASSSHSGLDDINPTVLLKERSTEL
# [7] = tested on: Monocyte; assay: Antiinflammatory activity in human monocytes assessed as inhibition of LPS-induced COX1 expression at 100 uM after 24 hrs using rabbit polyclonal antibody IgG by Western blot analysis; type: functional, cell-based
# Procedure, shortened: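 Isolated human monocytes (3 × 10⁶ cells/ml) incubated with LPS, vehicle or test agent; lysates immunoblotted with a specific anti-COX-1 antibody to assess COX-1-like immunoreactivity.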
# [8] = Antiinflammatory activity in human monocytes assessed as inhibition of LPS-induced COX2 expression assessed per ug of protein at 100 uM after 20 hrs using rabbit polyclonal antibody IgG by SDS-PAGE analysis (reference value: 1.53 +/- 0.3 ng/ug); type: functional, Monocyte; procedure, shortened: as §2
# [9] = Antiinflammatory activity in human monocytes assessed as inhibition of LPS-induced COX2 expression at 10 uM after 20 hrs using rabbit polyclonal antibody IgG by Western blot analysis; type: functional; details: Monocyte; procedure, shortened: as §2
# [10] = target: T4, Prostaglandin G/H synthase 1 (Ovis aries, UniProt P05979); assay: as §1
# T4 sequence (P05979 whole entry): T2 sequence (whole entry)
# [11] = tested on: Monocyte; assay: Antiinflammatory activity in human monocytes assessed as inhibition of LPS-induced COX2 expression at 100 uM after 20 hrs using rabbit polyclonal antibody IgG by SDS-PAGE analysis; type: functional, cell-based; procedure, shortened: as §2
# [12] = tested on: Monocyte; assay: Antiinflammatory activity in human monocytes assessed as inhibition of LPS-induced COX2 expression after 20 hrs using rabbit polyclonal antibody IgG by Western blot analysis; type: functional, cell-based; procedure, shortened: as §2
# [13] = Antiinflammatory activity in human monocytes assessed as inhibition of LPS-induced COX2 expression at 25 uM after 20 hrs using rabbit polyclonal antibody IgG by Western blot analysis; type: functional; details: Monocyte; procedure, shortened: as §2
# [14] = tested on: Monocyte; assay: Antiinflammatory activity in human monocytes assessed as inhibition of LPS-induced COX2 expression at 5 uM after 20 hrs using rabbit polyclonal antibody IgG by SDS-PAGE analysis; type: functional, cell-based; procedure, shortened: as §2
inhibition [4],inhibition [6],Structure (SMILES),inhibition [5],inhibition [7],other results
–,–,COC(=O)/C=C/c1ccc(OC/C=C(\C)CCC=C(C)C)c(OC)c1,–,–,inhibition [1]: 50%; inhibition [2]: 81%; inhibition (INH) [3]: 35%
inactive,inactive,CC(C)=CCC/C(C)=C/COc1ccc(/C=C/C(=O)O)cc1Cl,inactive,inactive,–
inactive,inactive,COc1cc(/C=C/C(=O)O)ccc1OCC=C(C)C [BOROPINIC ACID],–,–,Activity [8]: 1.78 ng/µg
inactive,inactive,CC(C)=CCC/C(C)=C/COc1ccc(/C=C/C(=O)O)cc1,–,–,Activity [8]: 1.7 ng/µg
–,97.5%,COc1cc(/C=C/C(=O)O)ccc1OC/C=C(\C)CCC=C(C)C,–,–,inhibition at 10 µM [9]: 20%; IC50 [10]: 54.2 µM; inhibition [11]: Active; inhibition [12]: Dose-dependent effect
–,74%,CC(C)=CCOc1ccc(/C=C/C(=O)O)cc1,–,–,IC50 [10]: 35.1 µM; inhibition [11]: Active; inhibition [12]: Dose-dependent effect; inhibition at 25 µM [13]: 13%
–,–,CCOC(=O)/C=C/c1ccc(OC/C=C(\C)CCC=C(C)C)c(OC)c1,–,–,inhibition [2]: 78%; inhibition (INH) [3]: 45%
inactive,inactive,CC(C)=CCOc1ccc(/C=C/C(=O)O)cc1Cl,inactive,inactive,–
–,–,C[C@@H]1C[C@H]2[C@@H]3CCC4=CC(=O)C=C[C@]4(C)[C@@]3(F)[C@@H](O)C[C@]2(C)[C@@]1(O)C(=O)CO,–,–,inhibition [14]: Active
inactive,inactive,CC(C)=CCOc1ccc(/C=C/C(=O)O)cc1C,inactive,inactive,–
inactive,inactive,CC(C)=CCC/C(C)=C/COc1ccc(/C=C/C(=O)O)cc1C,inactive,inactive,–
